Results collected from several papers.
Protocols differ between the studies behind these lines.
BRD9: Bromodomain-containing protein 9 (BRD9, Homo sapiens, UniProt Q9H8M2)

Cc1cc(O)c(-c2ccc([C@@H](C)CN(C)C)cc2)c2c1[nH]c(=O)c1sccc12 — inhibition (STE20-related kinase adapter protein beta (Homo sapiens, UniProt Q9C0K7); enzyme activity, inhibitor; 0.1 µM, lysate): 18.9%
COc1cc(-c2cc(C(C)=O)n3ccccc23)c(OC)cc1Cn1ccnc1 — ΔTm (BRD9; thermal stability, DSF; 200 µM): 11.8 °C
CCCC[C@H](NC(C)=O)C(=O)N[C@H]1CC(=O)NCCCC[C@@H](C(=O)N2CCC[C@@H]2C(=O)N[C@@H](C(=O)N2CCC[C@@H]2C(N)=O)C(C)C)NC(=O)[C@H](Cc2c[nH]c3ccccc23)NC(=O)[C@H](CCCNC(=N)N)NC(=O)[C@@H](Cc2ccccc2)NC(=O)[C@@H]2CCCN2C1=O — Emax (Melanocortin receptor 5 (MC5R, Homo sapiens, UniProt P33032); cAMP, agonist): 102%
COc1ccc2oc(-c3ccc4nc(N)oc4c3)c/c(=N\c3ccccc3NC(=O)CCN)c2c1 — remaining binding (Phosphatidylinositol 5-phosphate 4-kinase type-2 alpha (PIP4K2A, Homo sapiens, UniProt P48426); binding; 1 µM): 108%
C1=C/COCc2cc(ccc2OCCN2CCCC2)Nc2nccc(n2)-c2cccc(c2)COC/1 — remaining binding (Bone morphogenetic protein receptor type-1A (BMPR1A, Homo sapiens, UniProt P36894); binding; 0.1 µM): 89%
CC(=O)c1cc(-c2cccc(C(F)(F)F)c2)c2ccccn12 — ΔTm (BRD9; thermal stability, DSF; 200 µM): 3 °C
C#Cc1cc(-c2cc(Nc3nc(N[C@@H](C)c4ccc(F)cn4)ncc3Cl)n[nH]2)ccc1C=O — inhibition (G protein-coupled receptor kinase 6 (GRK6, Homo sapiens, UniProt P43250); enzyme activity, inhibitor; 0.2 µM): 18.9%
NC/C(=C\F)COc1cccc(Cn2c(=S)[nH]c(=O)c3[nH]cnc32)c1 — inhibition (Ileal sodium/bile acid cotransporter (SLC10A2, Homo sapiens, UniProt Q12908); transporter uptake, inhibitor; 30 µM): < 50%
CC(=O)ON=C1C=CC(=C(C#N)c2ccccc2)C=C1 — activity vs control (Serine/threonine-protein kinase haspin (HASPIN, Homo sapiens, UniProt Q8TF76); enzyme activity, inhibitor, ADP detection; 20 µM): 57%
COc1cc(-c2cc(C(C)=O)n3ccccc23)c(OC)cc1C(=O)N1CCOCC1 — ΔTm (BRD9; thermal stability, DSF; 200 µM): 13.8 °C
Cc1ncc(-c2cc3cc(-c4c(C)ccc(O)c4C)cnc3[nH]2)cn1 — inhibition (Membrane-associated tyrosine- and threonine-specific cdc2-inhibitory kinase (PKMYT1, Homo sapiens, UniProt Q99640); cell-free assay, TR-FRET; 3.333 µM): 104%
CCCCC(=O)Nc1ccc(-c2ccc3ncn(CCC)c(=O)c3c2)cn1 — remaining binding (Activin receptor type-2A (ACVR2A, Homo sapiens, UniProt P27037); binding, competition with immobilised ligand; 0.5 µM): 95%
COc1cc(-c2cc(C(C)=O)n3ccccc23)c(OC)cc1C=O — ΔTm (BRD9; thermal stability, DSF; 200 µM): 8.3 °C
Cc1cc(F)cc2c(CCC(=O)N[C@@H]3C(=O)NC[C@H]3O)c(-c3ccc(F)cc3)[nH]c12 — inhibition (Beta-2 adrenergic receptor (ADRB2, Homo sapiens, UniProt P07550); cell-free assay; 10 µM): -2%
COc1cc(-c2cc(C(C)=O)n3ccccc23)c(OC)cc1C(C)=O — ΔTm (BRD9; thermal stability, DSF; 200 µM): 7.5 °C
CCN1/C(=C/C(C)=O)Sc2ccc(F)cc21 — inhibition (Histamine H3 receptor (HRH3, Homo sapiens, UniProt Q9Y5N1); ligand displacement, radioligand; 10 µM): 0%
